“And” between values parts separate entries of the source, which are not always exact repeats. Equal values may be shown once.
Key:
Mus musculus [1] = assay: Peak plasma concentration expresses the ability of compound for the release of dopamine in the plasma of mouse after oral administration of […]; assay type: ADME, organism-based; design: route oral; conditions: in vivo
Outline: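 Male NMRI mice (20–25 g), five per time point and compound, received 0.5 mmol/kg orally. They were decapitated at 10, 20 and 30 min and 1–6 h. Blood was collected, deproteinized with perchloric acid and assayed for L-Dopa and dopamine by HPLC with fluorometric detection. Cmax is given in nmol/mL and tmax in min.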

[2] = Time of maximum L-Dopa plasma concentration was measured in monkey ofter oral administration of the compound; assay type: ADME, organism-based; conditions: simiiformes, in vivo
Outline: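 A single male Cynomolgus monkey (2.7 kg) was fasted 12 h and given 0.5 mmol/kg orally. Blood was drawn from the femoral vein, and plasma L-Dopa and dopamine were assayed by HPLC with fluorometric detection. Cmax is the peak plasma concentration (nmol/mL); tmax is the time of that peak (min).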

Rattus norvegicus [3] = assay: Time of maximum L-Dopa plasma concentration was measured in rat ofter oral administration of the compound; assay type: ADME, organism-based; conditions: in vivo
Outline: (§1)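 Overnight-fasted male Wistar rats (230–250 g), five per compound, received 0.5 mmol/kg orally. Tail-vessel blood was sampled at 10, 20 and 30 min and 1–6 h. Plasma was deproteinized with perchloric acid and centrifuged, then L-Dopa and dopamine were measured by reversed-phase HPLC with fluorometric detection, quantified by peak area. Cmax (nmol/mL) and tmax (min) were taken from the mean curves.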

Rattus norvegicus [4] = assay: Time of maximum dopamine plasma concentration was measured in rat ofter oral administration of the compound; assay type: ADME, organism-based; conditions: in vivo; outline: as §1
[5] = Time of maximum L-Dopa plasma concentration was measured in mouse ofter oral administration of the compound; conditions: in vivo
Rattus norvegicus [6] = assay: Peak plasma concentration expresses the ability of compound for the release of L-Dopa in the plasma of rat after oral administration of 0.5 mmol/kg; conditions: in vivo
Rattus norvegicus [7] = assay: Peak plasma concentration expresses the ability of compound for the release of dopamine in the plasma of rat after oral administration of 0.5 mmol/kg; conditions: in vivo
[8] = Peak plasma concentration expresses the ability of compound for the release of L-Dopa in the plasma of monkey after oral administration of 0.5 mmol/kg; conditions: simiiformes, in vivo
[9] = Peak plasma concentration expresses the ability of compound for the release of dopamine in the plasma of monkey after oral administration of 0.5 mmol/kg; conditions: simiiformes, in vivo
Mus musculus [10] = assay: Peak plasma concentration expresses the ability of compound for the release of L-Dopa in the plasma of mouse after oral administration of 0.5 mmol/kg; conditions: in vivo

| Structure (SMILES) | Cmax (Mus musculus [1]) | T max [2] [h] | T max (Rattus norvegicus [3]) [h] | T max (Rattus norvegicus [4]) | T max [5] [h] | Cmax (Rattus norvegicus [6]) [nM ml-1] | Cmax (Rattus norvegicus [7]) [nM ml-1] | Cmax [8] [nM ml-1] | Cmax [9] [nM ml-1] | Cmax (Mus musculus [10]) [nM ml-1] |
| --- | --- | --- | --- | --- | --- | --- | --- | --- | --- | --- |
| CCCCCCCCCCCCCCCC(=O)OCC(COC(=O)CCCCCCCCCCCCCCC)OC(=O)C(N)Cc1ccc(O)c(O)c1 (centres undefined) | 1.6 nM ml-1 and 3.54 nM ml-1 | 1.83 | 3 | 4 h and 2.5 h | 2 | 24.6 | 17.1 | 18.3 | 6.1 |  |
| N[C@@H](Cc1ccc(O)c(O)c1)C(=O)O [LEVODOPA] |  |  |  |  | 0.5 | 16.2 |  | 9.5 | 8.1 | 1.12 |
